ChEMBL document CHEMBL2176903, “P2-substituted N-acylprolylpyrrolidine inhibitors of prolyl oligopeptidase: biochemical evaluation, binding mode determination, and assessment in a cellular model of synucleinopathy” (J Med Chem, 2012)
The source made the active and inactive calls. The calls are words filed in the database; no cut-off is given here.

Target: Dipeptidyl peptidase 2 (Homo sapiens, UniProt Q9UHL4)
Assay: Inhibition of human seminal plasma DPP2 assessed as pNA release from Lys-Ala-p-nitroanilide substrate pre-incubated with enzyme for 15 min prior to substrate addition by […]
In the case of `CC(C)(C)OC(=O)NCc1cn([C@H]2C[C@@H](C(=O)N3CCC[C@H]3C#N)N(C(=O)CCCc3ccccc3)C2)nn1`, the IC50 is reported as > 100 µM. With `[N-]=[N+]=N[C@@H]1C[C@@H](C(=O)N2CCCC2)N(C(=O)CCCc2ccccc2)C1` the IC50 was > 100 µM. With `O=C([C@@H]1C[C@H](n2cc(-c3ccccn3)nn2)CN1C(=O)OCc1ccccc1)N1CCCC1` the IC50 was > 100 µM. In the case of `O=C([C@@H]1C[C@H](n2cc(-c3ccccc3Cl)nn2)CN1C(=O)CCCc1ccccc1)N1CCCC1`, the IC50 is reported as > 10 µM. With `O=C([C@@H]1C[C@H](n2cc(-c3ccc(F)cc3)nn2)CN1C(=O)CCCc1ccccc1)N1CCCC1` the IC50 was > 100 µM. In the case of `O=C([C@@H]1C[C@H](n2cc(-c3ccc(Br)cc3)nn2)CN1C(=O)CCCc1ccccc1)N1CCCC1`, the IC50 is reported as > 100 µM. With `O=C([C@@H]1C[C@H](n2cc(C3CCCCC3)nn2)CN1C(=O)CCCc1ccccc1)N1CCCC1` the IC50 was > 100 µM. For `CN(C)Cc1cn([C@H]2C[C@@H](C(=O)N3CCCC3)N(C(=O)CCCc3ccccc3)C2)nn1`, the IC50 was > 100 µM.

Target: Prolyl endopeptidase (Sus scrofa, UniProt P23687)
Sequence (P23687 whole entry): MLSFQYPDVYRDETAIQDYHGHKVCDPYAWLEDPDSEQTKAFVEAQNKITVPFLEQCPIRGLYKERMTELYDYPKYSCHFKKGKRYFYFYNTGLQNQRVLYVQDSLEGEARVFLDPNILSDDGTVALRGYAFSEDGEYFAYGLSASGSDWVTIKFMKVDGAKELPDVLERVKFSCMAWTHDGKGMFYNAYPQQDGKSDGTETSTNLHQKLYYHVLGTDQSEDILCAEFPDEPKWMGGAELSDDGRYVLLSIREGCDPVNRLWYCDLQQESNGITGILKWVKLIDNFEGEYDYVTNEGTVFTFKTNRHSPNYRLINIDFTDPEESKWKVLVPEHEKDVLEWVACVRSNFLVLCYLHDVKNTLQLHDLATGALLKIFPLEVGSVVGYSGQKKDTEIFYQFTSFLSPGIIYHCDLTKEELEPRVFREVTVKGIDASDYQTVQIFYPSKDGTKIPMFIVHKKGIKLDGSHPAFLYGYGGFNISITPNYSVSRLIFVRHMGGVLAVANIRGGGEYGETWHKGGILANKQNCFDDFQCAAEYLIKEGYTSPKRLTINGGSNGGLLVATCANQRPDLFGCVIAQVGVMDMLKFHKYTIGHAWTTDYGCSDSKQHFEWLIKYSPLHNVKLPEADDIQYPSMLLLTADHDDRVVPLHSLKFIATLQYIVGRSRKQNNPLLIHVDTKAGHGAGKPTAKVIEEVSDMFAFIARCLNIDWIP
Assay: Inhibition of pig PREP expressed in Escherichia coli using Z-Gly-Pro-p-nitroanilide substrate
`CC(C)(C)OC(=O)NCc1cn([C@H]2C[C@@H](C(=O)N3CCC[C@H]3C#N)N(C(=O)CCCc3ccccc3)C2)nn1` showed an IC50 of 0.009 µM. Work on `[N-]=[N+]=N[C@@H]1C[C@@H](C(=O)N2CCCC2)N(C(=O)CCCc2ccccc2)C1` yielded an IC50 of 0.304 µM. With `O=C([C@@H]1C[C@H](n2cc(-c3ccccn3)nn2)CN1C(=O)OCc1ccccc1)N1CCCC1` the IC50 was 0.357 µM. With `O=C([C@@H]1C[C@H](n2cc(-c3ccccc3Cl)nn2)CN1C(=O)CCCc1ccccc1)N1CCCC1` the IC50 was 0.023 µM. `O=C([C@@H]1C[C@H](n2cc(-c3ccc(F)cc3)nn2)CN1C(=O)CCCc1ccccc1)N1CCCC1` gave an IC50 of 0.033 µM. For `O=C([C@@H]1C[C@H](n2cc(-c3ccc(Br)cc3)nn2)CN1C(=O)CCCc1ccccc1)N1CCCC1`, the IC50 was 0.014 µM. `O=C([C@@H]1C[C@H](n2cc(C3CCCCC3)nn2)CN1C(=O)CCCc1ccccc1)N1CCCC1` gave an IC50 of 0.147 µM. With `CN(C)Cc1cn([C@H]2C[C@@H](C(=O)N3CCCC3)N(C(=O)CCCc3ccccc3)C2)nn1` the IC50 was 0.024 µM.

Target: not listed separately
Assay: Inhibition of bovine testes DPP9 assessed as pNA release from Ala-Pro- p-nitroanilide substrate pre-incubated with enzyme for 15 min prior to substrate addition by […]
Design: species or system Bos taurus
In the case of `CC(C)(C)OC(=O)NCc1cn([C@H]2C[C@@H](C(=O)N3CCC[C@H]3C#N)N(C(=O)CCCc3ccccc3)C2)nn1`, the IC50 is reported as > 100 µM. With `[N-]=[N+]=N[C@@H]1C[C@@H](C(=O)N2CCCC2)N(C(=O)CCCc2ccccc2)C1` the IC50 was > 100 µM. Work on `O=C([C@@H]1C[C@H](n2cc(-c3ccccn3)nn2)CN1C(=O)OCc1ccccc1)N1CCCC1` yielded an IC50 of 53 µM. For `O=C([C@@H]1C[C@H](n2cc(-c3ccccc3Cl)nn2)CN1C(=O)CCCc1ccccc1)N1CCCC1`, the IC50 was > 100 µM. In the case of `O=C([C@@H]1C[C@H](n2cc(-c3ccc(F)cc3)nn2)CN1C(=O)CCCc1ccccc1)N1CCCC1`, the IC50 is reported as > 100 µM. In the case of `O=C([C@@H]1C[C@H](n2cc(-c3ccc(Br)cc3)nn2)CN1C(=O)CCCc1ccccc1)N1CCCC1`, the IC50 is reported as > 10 µM. With `O=C([C@@H]1C[C@H](n2cc(C3CCCCC3)nn2)CN1C(=O)CCCc1ccccc1)N1CCCC1` the IC50 was > 100 µM. For `CN(C)Cc1cn([C@H]2C[C@@H](C(=O)N3CCCC3)N(C(=O)CCCc3ccccc3)C2)nn1`, the IC50 was > 10 µM.

Target: T1, Prolyl endopeptidase (Homo sapiens) (UniProt P48147)
T1 sequence (whole entry): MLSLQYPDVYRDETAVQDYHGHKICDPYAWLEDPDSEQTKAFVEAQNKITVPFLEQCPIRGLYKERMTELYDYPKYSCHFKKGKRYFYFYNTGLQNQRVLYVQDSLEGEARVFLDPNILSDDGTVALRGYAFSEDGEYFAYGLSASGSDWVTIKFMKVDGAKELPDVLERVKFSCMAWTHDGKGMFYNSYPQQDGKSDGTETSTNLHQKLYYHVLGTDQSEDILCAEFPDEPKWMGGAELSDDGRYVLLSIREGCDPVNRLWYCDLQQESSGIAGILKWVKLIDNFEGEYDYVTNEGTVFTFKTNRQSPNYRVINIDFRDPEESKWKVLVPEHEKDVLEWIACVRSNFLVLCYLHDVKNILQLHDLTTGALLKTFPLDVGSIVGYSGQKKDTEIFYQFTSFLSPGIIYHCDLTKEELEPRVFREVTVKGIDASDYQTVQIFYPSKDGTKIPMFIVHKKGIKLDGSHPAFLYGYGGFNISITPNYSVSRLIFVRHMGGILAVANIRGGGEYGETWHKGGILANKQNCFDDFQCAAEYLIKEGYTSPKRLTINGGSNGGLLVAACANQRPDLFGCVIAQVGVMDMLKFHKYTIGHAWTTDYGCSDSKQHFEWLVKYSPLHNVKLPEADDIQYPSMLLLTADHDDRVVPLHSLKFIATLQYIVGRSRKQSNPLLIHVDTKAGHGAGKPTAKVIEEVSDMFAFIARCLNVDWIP
Assay: Inhibition of PREP in human SH-SY5Y cellular model of synucleinopathy over-expressing alpha-synuclein assessed as reduction in late apoptotic level 0.1 to 9 uM incubated for 3 days under oxidative stress condition by high content multiparametric method
Method in brief: (§1)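 SH-SY5Y neuroblastoma cells overexpressing α-SYN were incubated with inhibitor for 3 days under oxidative stress from H₂O₂ plus FeCl₂. Aggregates were detected by thioflavin S staining. Late apoptosis was scored as nuclear condensation and fragmentation. Quantification used automated high-content imaging. Values are % of cells relative to the 1% DMSO control. Significance was tested by ANOVA with Dunnett's post-test (5% level).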
In the case of `CC(C)(C)OC(=O)NCc1cn([C@H]2C[C@@H](C(=O)N3CCC[C@H]3C#N)N(C(=O)CCCc3ccccc3)C2)nn1`, the inhibition is reported as “Active”.

Target: T2, Prolyl endopeptidase FAP (Mus musculus, UniProt P97321)
T2 sequence (P97321 whole entry): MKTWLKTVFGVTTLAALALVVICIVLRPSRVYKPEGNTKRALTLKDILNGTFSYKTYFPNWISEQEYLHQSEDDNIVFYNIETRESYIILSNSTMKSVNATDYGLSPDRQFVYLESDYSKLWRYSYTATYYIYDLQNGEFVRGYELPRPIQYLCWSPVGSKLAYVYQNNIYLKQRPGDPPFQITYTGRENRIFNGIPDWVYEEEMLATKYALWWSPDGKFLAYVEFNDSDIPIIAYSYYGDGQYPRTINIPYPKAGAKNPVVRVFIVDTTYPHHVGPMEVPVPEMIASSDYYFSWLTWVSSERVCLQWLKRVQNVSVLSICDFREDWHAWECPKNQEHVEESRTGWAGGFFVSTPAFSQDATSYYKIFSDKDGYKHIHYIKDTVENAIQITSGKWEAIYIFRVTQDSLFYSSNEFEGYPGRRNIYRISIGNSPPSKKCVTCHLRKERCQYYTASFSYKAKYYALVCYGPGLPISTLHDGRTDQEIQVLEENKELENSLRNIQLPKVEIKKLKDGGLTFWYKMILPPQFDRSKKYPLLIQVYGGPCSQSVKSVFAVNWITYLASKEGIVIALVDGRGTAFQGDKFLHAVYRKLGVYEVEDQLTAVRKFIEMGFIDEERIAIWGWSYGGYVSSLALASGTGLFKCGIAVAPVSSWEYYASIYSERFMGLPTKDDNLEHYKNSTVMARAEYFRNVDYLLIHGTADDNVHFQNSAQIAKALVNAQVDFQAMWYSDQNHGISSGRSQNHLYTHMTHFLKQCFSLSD
Assay: Inhibition of mouse recombinant FAP expressed in HEK293 cells assessed as pNA release from Ala-Pro-p-nitroanilide pre-incubated with enzyme for 15 mins prior to substrate addition by […]
Format: cell-based
For `CC(C)(C)OC(=O)NCc1cn([C@H]2C[C@@H](C(=O)N3CCC[C@H]3C#N)N(C(=O)CCCc3ccccc3)C2)nn1`, the IC50 was > 100 µM. In the case of `[N-]=[N+]=N[C@@H]1C[C@@H](C(=O)N2CCCC2)N(C(=O)CCCc2ccccc2)C1`, the IC50 is reported as > 100 µM. In the case of `O=C([C@@H]1C[C@H](n2cc(-c3ccccn3)nn2)CN1C(=O)OCc1ccccc1)N1CCCC1`, the IC50 is reported as > 100 µM. With `O=C([C@@H]1C[C@H](n2cc(-c3ccccc3Cl)nn2)CN1C(=O)CCCc1ccccc1)N1CCCC1` the IC50 was > 5 µM. In the case of `O=C([C@@H]1C[C@H](n2cc(-c3ccc(Br)cc3)nn2)CN1C(=O)CCCc1ccccc1)N1CCCC1`, the IC50 is reported as > 100 µM. In the case of `O=C([C@@H]1C[C@H](n2cc(C3CCCCC3)nn2)CN1C(=O)CCCc1ccccc1)N1CCCC1`, the IC50 is reported as > 5 µM.

Target: Dipeptidyl peptidase 4 (Homo sapiens, UniProt P27487)
Sequence (P27487 whole entry): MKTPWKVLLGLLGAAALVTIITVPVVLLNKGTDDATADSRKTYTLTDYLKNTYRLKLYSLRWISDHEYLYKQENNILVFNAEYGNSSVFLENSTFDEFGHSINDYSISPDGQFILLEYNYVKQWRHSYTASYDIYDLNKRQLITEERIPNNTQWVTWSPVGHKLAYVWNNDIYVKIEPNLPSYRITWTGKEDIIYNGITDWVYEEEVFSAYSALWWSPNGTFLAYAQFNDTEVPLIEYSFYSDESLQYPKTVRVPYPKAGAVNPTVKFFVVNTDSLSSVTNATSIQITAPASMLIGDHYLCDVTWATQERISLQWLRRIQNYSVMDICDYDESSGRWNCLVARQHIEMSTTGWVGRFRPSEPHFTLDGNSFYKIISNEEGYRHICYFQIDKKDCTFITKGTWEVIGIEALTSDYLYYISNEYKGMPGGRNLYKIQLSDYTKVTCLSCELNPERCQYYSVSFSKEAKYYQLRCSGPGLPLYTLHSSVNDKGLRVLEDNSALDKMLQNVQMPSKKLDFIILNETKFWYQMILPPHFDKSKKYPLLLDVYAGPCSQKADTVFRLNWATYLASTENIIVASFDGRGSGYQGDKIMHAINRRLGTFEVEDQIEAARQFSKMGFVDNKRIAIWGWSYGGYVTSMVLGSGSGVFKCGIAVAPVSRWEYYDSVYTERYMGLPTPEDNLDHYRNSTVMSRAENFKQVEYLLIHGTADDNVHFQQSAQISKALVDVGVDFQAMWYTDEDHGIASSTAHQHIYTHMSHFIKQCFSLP
Assay: Inhibition of human seminal plasma DPP4 assessed as pNA release from Gly-Pro-p-nitroanilide substrate pre-incubated with enzyme for 15 min prior to substrate addition by […]
For `CC(C)(C)OC(=O)NCc1cn([C@H]2C[C@@H](C(=O)N3CCC[C@H]3C#N)N(C(=O)CCCc3ccccc3)C2)nn1`, the IC50 was > 100 µM. In the case of `[N-]=[N+]=N[C@@H]1C[C@@H](C(=O)N2CCCC2)N(C(=O)CCCc2ccccc2)C1`, the IC50 is reported as > 100 µM. For `O=C([C@@H]1C[C@H](n2cc(-c3ccccn3)nn2)CN1C(=O)OCc1ccccc1)N1CCCC1`, the IC50 was > 100 µM. In the case of `O=C([C@@H]1C[C@H](n2cc(-c3ccccc3Cl)nn2)CN1C(=O)CCCc1ccccc1)N1CCCC1`, the IC50 is reported as > 100 µM. With `O=C([C@@H]1C[C@H](n2cc(-c3ccc(F)cc3)nn2)CN1C(=O)CCCc1ccccc1)N1CCCC1` the IC50 was > 100 µM. With `O=C([C@@H]1C[C@H](n2cc(-c3ccc(Br)cc3)nn2)CN1C(=O)CCCc1ccccc1)N1CCCC1` the IC50 was > 100 µM. For `O=C([C@@H]1C[C@H](n2cc(C3CCCCC3)nn2)CN1C(=O)CCCc1ccccc1)N1CCCC1`, the IC50 was > 100 µM. With `CN(C)Cc1cn([C@H]2C[C@@H](C(=O)N3CCCC3)N(C(=O)CCCc3ccccc3)C2)nn1` the IC50 was > 100 µM.

Target: T1, Prolyl endopeptidase (Homo sapiens)
Assay: Inhibition of PREP in human SH-SY5Y cellular model of synucleinopathy over-expressing alpha-synuclein assessed as reduction in alpha-synuclein aggregation 0.1 to 9 uM incubated for 3 days under oxidative stress condition by high content multiparametric method
Method in brief: as §1
In the case of `CC(C)(C)OC(=O)NCc1cn([C@H]2C[C@@H](C(=O)N3CCC[C@H]3C#N)N(C(=O)CCCc3ccccc3)C2)nn1`, the inhibition is reported as “Active”.
